# An excerpt weighted towards active compounds, which were near 4% of everything screened.
# OX1R antag-1 = antagonists of human orexin 1 receptor | O43613 | CHO/OX1R cells, Fluo-8 calcium fluorescence, orexin A | inhibition, % at 5 µM | hit rate 0.43% among 330,000 | AID 434989;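 active = inhibition above its plate's threshold, mean inhibition of all tested compounds on the plate plus 3 SD, cut at about 37% in these data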;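 note: 0% = orexin A challenge wells and 100% = SB-334867-A antagonist wells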
# Target sequence (O43613 whole entry, looked up): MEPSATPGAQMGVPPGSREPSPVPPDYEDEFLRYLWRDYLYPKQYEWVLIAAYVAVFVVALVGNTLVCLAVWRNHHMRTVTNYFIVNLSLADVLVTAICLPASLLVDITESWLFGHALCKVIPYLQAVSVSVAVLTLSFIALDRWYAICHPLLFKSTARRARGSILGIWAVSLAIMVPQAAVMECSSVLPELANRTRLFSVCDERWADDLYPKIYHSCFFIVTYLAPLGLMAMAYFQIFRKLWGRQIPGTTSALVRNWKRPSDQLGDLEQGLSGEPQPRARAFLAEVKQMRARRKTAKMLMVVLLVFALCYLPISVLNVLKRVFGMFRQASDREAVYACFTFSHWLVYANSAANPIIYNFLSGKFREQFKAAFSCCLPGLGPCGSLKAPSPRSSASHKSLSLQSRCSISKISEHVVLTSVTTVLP
# OX1R antag-2 = antagonists of human orexin 1 receptor (OX1R) | OX1R-expressing cells, FRET antagonist read-out | O43613 | inhibition, % at 6.6 µM | AID 485270 | hit rate 1.8% among 330,000; in the data active = inhibition mostly above about 38%, no sharp cut-off; inactive = mostly below about 40%;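 note: 0% = agonist challenge alone and 100% = reference antagonist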
# TAAR1 antagonist = antagonists of human TAAR1; CHO RD-HGA16 TAAR1, Fluo-8 calcium fluorescence, antagonist; inhibition, % at 3 µM; hit rate 1.5% among 360,000; AID 624466;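 active = inhibition above a per-plate cutoff, the mean inhibition of test compounds on that plate plus 3 SD, cut at about 49% in these data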;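 note: 0% = DMSO plus EC80 beta-PEA response and 100% = DMSO alone without agonist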
#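 Material: RD-HGA16 CHO cells with stable hTAAR1 and Gα16; Dosing: single nominal final test compound concentration of 3 µM; Schedule: seeding 17-24 h prior, 75-min 37 °C, 30-min RT dye loading; Detection: kinetic Fluo-8 calcium fluorescence measurement; Measure: % inhibition from peak post-agonist over basal fluorescence ratio; Benchmarks: vehicle and agonist controls.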
# TAAR1 ag = human TAAR1 agonism; Q96RJ0; CHO RD-HGA16 TAAR1, Fluo-8 calcium fluorescence; vehicle wells 0%, saturating PEA agonist 100%; activation, % at 3 µM; hit rate 0.99% among 360,000;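 active = activation above the mean activation of all test compounds in the run plus 3 SD, cut at about 38% in these data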
#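 System: CHO RD-HGA16 cells carrying human TAAR1 plus Gα16; Incubation: 17-24 h seeding, 75 min 37 °C dye, 30 min RT; Measured by: Fluo-8 fluorescence, 5 s baseline then 140 s kinetic read; Control set: DMSO and PEA EC100; Replication: single well for each compound.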
# CHO parental Ca = counter-screen for OX1R antagonists: effect in parental CHO cells; parental CHO-K1, ATP-induced calcium, Fluo-8 fluorescence; inhibition, % at 5.6 µM; hit rate 0.63% among 330,000; AID 463079;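 active = inhibition above that plate's mean sample inhibition plus 3 SD, cut at about 26% in these data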;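 note: 0% = ATP-challenged DMSO wells and 100% = DMSO wells without ATP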
#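 Assay system: untransfected parental CHO cell line. Also added: ATP agonist challenge. Dosing: one dose, 5.6 µM nominal. Measured by: Fluo-8 fluorescence. Read-out: % inhibition. Benchmarks: ATP wells versus no-ATP DMSO wells. Repeats: no replicates.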
# An asterisk follows results filed as active; . = no result given.
SMILES,OX1R antag-1,OX1R antag-2,TAAR1 antagonist,TAAR1 ag,CHO parental Ca
CCCCSc1nc(C)cc(SCC(=O)N/N=C/c2cccc(OC)c2O)n1,57*,70,37,22,34*
CCOC(=O)N(C)C[C@H]1OCc2cn(nn2)CCCC(=O)N([C@@H](C)CO)C[C@@H]1C,.,.,11,2,.
Cn1c(/C=C/c2cccc(Br)c2)nc2ccccc2c1=O,25,60*,3,4,-34
CCOC(=O)c1ccc2[nH]c3c(c2c1)CCCC3O (stereo not drawn),-10,18,12,11,-4
CC(Nc1ncnc2sccc12)c1ccccc1 (stereo not drawn),12,36,14,5,42*
CC12CCC(=O)C=C1CCC1C2C(O)CC2(C)C(c3csc(N)n3)CCC12 (stereo not drawn),.,.,2,14,.
CC(O)(c1cccnc1)c1nc(-c2cc(F)cc(F)c2)cs1 (stereo not drawn),.,.,10,1,.
COCCCn1c(=N)c(C(=O)NC2CCCCC2)cc2c(=O)n3ccccc3nc21,-29,76*,8,11,-9
Cc1nonc1OCCNCCNc1ccc([N+](=O)[O-])cc1Cl,-19,34,20,1,-5
CC(Sc1nnnn1C)C(=O)Nc1nc(-c2ccc(F)c(F)c2)cs1 (stereo not drawn),30,21,38,11,8
CC(CNC(=O)Cn1cnc2c(NCc3ccccc3)ncnc21)c1ccccc1 (stereo not drawn),-13,16,6,3,-19
Cc1cc(C)cc([C@H]2C[C@]34CN(Cc5ccccc5)S(=O)(=O)[C@H]3C[C@H]2O4)c1,.,.,5,2,.
CCC(C)NC(=O)C(NS(=O)(=O)c1cccc2nsnc12)c1ccccc1 (stereo not drawn),-30,28,-23,9,-12
COCCN1C(=O)c2ccc(C(=O)Nc3nccs3)cc2C1=O,-5,46*,2,0,5
COc1cc(/C=C2\SC(=S)N(NC(=O)c3ccccc3O)C2=O)ccc1O,21,25,30,31,35*
CN(C)CCN1C(=O)c2cccc3cc([N+](=O)[O-])cc(c23)C1=O,.,.,-16,1,.
COc1ccc(CCN2C(=NC(=O)C(C)C)SC3CS(=O)(=O)CC32)cc1 (stereo not drawn),-23,5,-7,2,-7
N#Cc1ccc(CSc2nnc(NC(=O)C3CC(=O)N(c4ccc5c(c4)OCCO5)C3)s2)cc1 (stereo not drawn),-15,17,.,.,-9
CCCn1c(CN2CCN(C(C)=O)CC2)nc2cc(S(=O)(=O)N(C)C)ccc21,-9,16,-3,0,-20
O=C(CSc1nnnn1C1CCCC1)N1CCCc2ccccc21,-15,5,-5,8,-13
O=C(Nc1ccc(Cl)c(Cl)c1)N(CCCN1CCOCC1)Cc1cccnc1,-32,20,0,6,-12
CCN(CC)S(=O)(=O)c1cc(C(=O)NCCN2CCOCC2)ccc1Cl,-8,13,-3,3,-9
CC(=O)Nc1nc2cccc([N+](=O)[O-])c2s1,-9,74*,4,1,-2
CC(C)Nc1ncnc2ccc(Br)cc12,19,25,0,4,29*
COC(=O)[C@]12C[C@H](CC(=O)NCC3CCCCC3)C(=O)N(CCC3=CCCCC3)C1=C[C@H](C(C)(C)C)O[C@@H]2C,.,.,-24,-1,.
SMILES,OX1R antag-1,OX1R antag-2,TAAR1 antagonist,TAAR1 ag,CHO parental Ca
COc1cc(/C=C/C(=O)OCC(=O)c2ccc[nH]2)ccc1O,.,.,-7,6,.
CCn1c(=O)c(C(=O)Nc2ccccc2)c(O)c2ccccc21,-6,10,-8,3,5
O=C1Nc2ccccc2O/C1=C\c1ccccc1Br,4,45*,-13,-2,-16
CC(C)[C@H](NC(=O)OCc1ccccc1)C(=O)OCc1cc(=O)oc2cc(O)ccc12,-2,27,54*,5,0
COc1cccc(-c2ncn(CCc3ccccc3OC)c2C(C)C)c1,.,.,22,20,.
CC(C)c1ccccc1NC(=O)Nc1nc(C(N)Cc2ccc(C(F)(F)F)cc2)cs1 (stereo not drawn),.,.,37,38*,.
CN1CCN(C(=O)C2=C[C@H](C(C)(C)C)C[C@H](OCCCCO)O2)CC1,-13,24,7,7,-14
COc1ccc(OC)c(NC(=O)c2cnc(Nc3ccccc3OC)c3ccccc23)c1,18,68*,-1,6,-34
C=CCN1CCc2c(cc(O)c(O)c2Cl)C(c2ccccc2)C1 (stereo not drawn),-30,11,-24,-2,-24
CC(NC(=O)[C@H](NC(=O)[C@@H]1Cc2ccccc2CN1)c1ccccc1)c1ccccc1 (stereo partly drawn),-16,50*,0,3,-16
CCc1ccccc1NC(=S)N(CCN1CCOCC1)Cc1ccccc1F,-30,17,-18,0,-16
CC(=O)c1cn(-c2ccc([N+](=O)[O-])cc2)c(=O)n(C)c1=O,-8,39*,-23,-1,-8
CCn1c(N2CCN(S(=O)(=O)c3ccc(Cl)cc3)CC2)nc2ccccc21,-5,10,72*,20,2
COc1cccc(OCC(=O)Nc2cc(Cl)ccc2Oc2ccccc2)c1,-16,19,21,4,40*
CC/C(O)=C1\C(=O)CCCC1=NCc1nc2ccccc2[nH]1,-7,5,-5,3,-6
COc1ccc(NC(=O)c2cc(-c3cc(Cl)ccc3OC)n[nH]2)c(OC)c1,.,.,54*,2,.
O=C(CCCc1nc(-c2ccc(Cl)cc2)no1)NC1CCCC1,11,38,-14,2,48*
CC(C)N(Cc1nc(-c2ccccc2)no1)C(=O)CSc1ccccc1,10,39*,12,16,-27
CN(C)S(=O)(=O)c1ccc(Cl)c(NC(=O)CN2CCCCCC2)c1,-27,17,-7,4,7
Cc1ccc(-c2nc3ccccc3[nH]2)cc1NC(=O)c1ccco1,-36,18,-17,-2,-33
O=C1N=c2ccccc2=C1c1[nH]c(=S)[nH]c1O,-11,43*,-9,8,5
CCOc1ccc(C(C)=O)cc1COC(=O)c1ccc2c(c1)NC(=O)CS2,-10,13,52*,11,-11
CCOC(=O)CSC1=NC(=O)/C(=C\c2ccc(Cl)cc2)S1,5,72*,9,11,-5
